Sampled rows, rich in hits. Any-hit rate of the full collection: about 4.8%.
CSC inhib: cancer stem cell viability inhibitors, primary screen, luminescence | 300,000 tested, 1.1% active | inhibition, % at 7.5 µM | AID 2717, 2010 | cancer stem cell-like cells viability; in the data active means inhibition above about 75%; inconclusive means no clear call, values can overlap the other calls; tested in HMLE shEcad cells
Efflux pump mplx: inhibitors of Candida efflux pumps in yeast, primary screen, S. cerevisiae, Nile Red, multiplex; S. cerevisiae Candida pump triplex; inhibition, % at 10 µM; 330,000 tested, 0.44% active;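 active means plate passing quality check with inhibition over a set limit, or well fluorescence over plate mean plus 4 SD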;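 further: Nile Red retained in pooled yeast measured as flow cytometry median fluorescence; 0% = buffer negative control and 100% = Enniatin B positive control; higher means more Nile Red kept so more efflux inhibition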
Beta cell apopt: inhibitors of cytokine-induced beta cell apoptosis, primary screen, luminescence. protection from apoptosis, % (concentration not given with the values). 300,000 tested, 0.8% active. INS-1E cytokine-induced death, ATP luminescence, 48 h; percent of positive-control rescue, neutral wells zero;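 active means Every replicate reaches about 75%, or at least half do and their mean reaches it too, limit read from the data; inconclusive means At least half of replicates reach the limit but their mean does not; inactive means Under half of replicates reach the limit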;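 further: 0% = cytokine-treated negative control wells and 100% = positive control rescue; higher means more ATP so stronger rescue from cytokine killing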
T cruzi repl: inhibitors of intracellular T. cruzi growth, primary screen, luminescence, NIH3T3 host cells; T. cruzi beta-gal in NIH3T3, 90 h; inhibition, % (concentration not given with the values); 300,000 tested, 1.4% active; AID 1885, 2009;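 active means mean inhibition across valid replicates above about 55%, limit read from the data; inconclusive means mean below that limit but half or more replicates reach it; inactive means mean below it, under half of replicates reach it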;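 further: signal also drops with host cell toxicity which is not excluded here; 0% = plate median of DMSO wells and 100% = zero luminescence signal; higher percent means less beta-gal luminescence so fewer parasites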
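Read-out: Parasite load inhibition, % | Test system: Mouse NIH/3T3 fibroblasts infected with β-gal-expressing T. cruzi Tulahuen C4 | Amount: 5,000 cells/well | Medium: DMEM, 2% fetal bovine serum | Signal: GalScreen β-gal luminescence, detergent lysis, 60 min | Timing: 3 h attach, ≥90 h co-culture | Also added: Tulahuen C4 trypomastigotes, 5000/well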
WT yeast gro inh: growth inhibition of WT strain, primary screen, mitochondrial fusion inhibitor project, WT and mutant strains, chemical genetic; mitochondrial fusion phenotypic screen; inhibition, % at 10 µM; AID 1362, 2008; 190,000 tested, 2.1% active; in the data active means inhibition above about 58%; tested in S. cerevisiae
Mot1-301 SUMO: yeast Mot1-301 growth rescue at high temperature, primary screen, SUMOylation pathway inhibitor project, S. cerevisiae, ATP luminescence, 38.5C; S. cerevisiae Mot1-301 growth rescue; percent above DMSO median, 100 means doubled; growth rescue, % at 18.8 µM; 320,000 tested, 1% active;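 active means every valid replicate shows activation above 250% relative to neutral control wells; inactive means the rest, any valid replicate at or below 250%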;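 further: OY570 slx delta 5 strain wells were the positive control but not used for scaling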
* = called active by the depositor; ? = inconclusive; . = no result shown; + = active, no number.

SMILES | CSC inhib | Efflux pump mplx | Beta cell apopt | T cruzi repl | WT yeast gro inh | Mot1-301 SUMO
COc1ccc(NC(=O)COC(=O)c2c3c(nc4ccccc24)CCCC3)cc1 | -2 | 0 | 7 | 9 | 8 | -16
O=C1CCC(/C=C/c2ccccc2)=NN1Cc1ccccc1Cl | -6 | 0 | -9 | 9 | 60* | 33
Cc1cc2ccccn2c1C(=O)c1cc([N+](=O)[O-])cc([N+](=O)[O-])c1 | -5 | 0 | 11 | 65* | 41 | -10
CCOC(=O)CC(=O)CSc1nc(-c2cccnc2)cc(C)c1C#N | 6 | 0 | -8 | 12 | 60* | -22
O=C(Nc1ccc(Cc2ccncc2)cc1)c1cccc([N+](=O)[O-])c1 | 45 | 0 | -3 | -4 | 16 | -25
CC1(C)CC(C(CCN(Cc2ccccc2)C(=O)c2ccco2)c2ccc(F)cc2)CCO1 (configuration not stated) | 28 | 0 | -4 | 29 | 75* | -17
O=C(Nc1cccc(C(F)(F)F)c1)N(Cc1ccc(Cl)cc1)CC(O)C(F)(F)F (configuration not stated) | 55 | 0 | 6 | 28 | 84* | 14
C/C(N)=C(/C#N)C(=O)CSc1nnc(Nc2c(C)cccc2C)s1 | -7 | 0 | -2 | 4 | -11 | 337*
c1cncc(-c2nc(NCc3ccc4c(c3)OCO4)c3ccccc3n2)c1 | 17 | 0 | 8 | 69* | . | 151
CN1CCN(S(=O)(=O)c2cccc(C(=O)N(Cc3ccccc3)c3ccccc3)c2)CC1 | 11 | 1 | -4 | 16 | . | -6
CCc1cc2c3c(c1)C1(C(=O)N3C(C)(C)CC2C)C(C#N)=C(N)N2C(=C1C#N)Nc1ccccc12 (configuration not stated) | 17 | 0 | 0 | 19 | -9 | 608*
CC(C)c1nn2c(=O)cc(COc3cccc(NC(=O)c4ccco4)c3)nc2s1 | 4 | 0 | 1 | 4 | . | 3
COC(=O)c1ccc(CN2CCC(Oc3ccc(C(=O)N4CCCCC4)cc3)CC2)cc1 | 9 | 0 | -2 | 20 | . | 25
Cc1ccc(NC(=O)Cn2c(=O)oc3cc(S(=O)(=O)N4CCC(C)CC4)ccc32)cc1C | -1 | 0 | 76* | -10 | 1 | 1
CCn1c(CCCc2ccc(OC)c(C)c2)n[nH]c1=S | -13 | 0 | -8 | -1 | 10 | -6
COc1ccc(-c2csc(Nc3ccccc3)n2)cc1 | . | 0 | . | 2 | 69* | 194
CCCCc1ccc(NC(=S)NCc2cccc(OC)c2)cc1 | 13 | 0 | 0 | 56* | 66* | 16
O=c1c2c3c(sc2ncn1/N=C/c1ccc([N+](=O)[O-])o1)CCCC3 | 103* | 0 | 21 | -29 | -11 | 290*
COc1ccc(C2c3[nH]c4ccccc4c3CCN2Cc2cccn2-c2ncccn2)cc1C (configuration not stated) | -4 | 0 | 40 | 79* | 52 | -12
NNC(=O)c1ccc(CSc2cccc3cccnc23)cc1 | -6 | 0 | 2 | -18 | 11 | -6
COc1cccc(/C=N/NC(=O)N/N=C/c2cccc(OC)c2O)c1O | 15 | 0 | 7 | 4 | . | 61
CC(=O)Nc1ccc(/C(C)=N/Nc2nc(Nc3ccccc3)nc(N3CCOCC3)n2)cc1 | 11 | 0 | -7 | 67* | -20 | 4
O=C(Cc1cccs1)N1CCN(c2nc(-c3ccc(Cl)cc3)cs2)CC1 | -2 | 0 | 4 | 5 | 59* | 25
COc1ccc(NC(=S)N(Cc2ccc(N(C)C)cc2)Cc2ccco2)cc1 | -6 | 0 | -1 | 23 | 11 | 28
CC1CCCCC1NC(=O)c1cc2ccccc2o1 (configuration not stated) | -14 | 0 | -4 | 15 | -6 | -1
SMILES | CSC inhib | Efflux pump mplx | Beta cell apopt | T cruzi repl | WT yeast gro inh | Mot1-301 SUMO
CCOC(=O)c1ccc(NC(=O)c2nc[nH]c2C(=O)NCCNC(=O)c2[nH]cnc2C(=O)Nc2ccc(C(=O)OCC)cc2)cc1 | 122* | 0 | 11 | . | . | 12
CC1C(=O)N2CCCc3cc(NC(=O)c4ccccc4C(F)(F)F)cc1c32 (configuration not stated) | 3 | 0 | -2 | -7 | . | 7
COc1ccc(O)c(/C=N/NC(=S)Nc2cccc(S(=O)(=O)N(C)C)c2)c1 | 97* | 0 | 65 | 9 | 5 | 0
CCCCN(C(=O)c1c(CC)noc1C)c1c(N)n(CCCC)c(=O)[nH]c1=O | -11 | 0 | -2 | -5 | . | 321
Nc1c(C(=O)CSc2nnc(Cc3ccccc3)o2)c(=O)[nH]c(=O)n1C1CC1 | -13 | 0 | -4 | . | . | 8
Cc1cc(C)c(S(=O)(=O)c2ccc(Cl)cc2C)c(Cl)n1 | -2 | 0 | -14 | 56* | -4 | -5
O=C(Nc1ncc(Cc2cc(Cl)ccc2Cl)s1)c1ccc([N+](=O)[O-])cc1 | 40 | 0 | 27 | 57* | 0 | .
CC(=O)c1cccc(OCCCOc2cccc3cccnc23)c1 | -19 | 0 | -6 | -5 | . | -11
Cc1ccc(C)c(NC(=O)Cn2c([N+](=O)[O-])cnc2C)c1 | -3 | 0 | 2 | -9 | 6 | -24
CCOCCCNC(=S)NCCCNc1nc2c(C)c(C)ccc2cc1C#N | . | . | . | . | 74* | .
CSc1nc(NCc2ccccc2)c2c3c(sc2n1)CN(C)CC3 | -6 | 0 | -3 | 55* | 14 | 0
CCOC(=O)c1cnc(-n2nc(C)cc2C)nc1N(CC)CC | -3 | 0 | 6 | -17 | 70* | -13
Cc1[nH]nc2nc(SCC(=O)NCCC3=CCCCC3)n(-c3ccc(Br)cc3)c(=N)c12 | 56 | 0 | 93* | 2 | . | 8
O=C(Nc1nc(-c2cccs2)cs1)c1ccc(Cl)cc1 | 43 | 0 | 1 | 15 | 67* | .
COc1ccc(CNC(=O)C(c2ccncc2)N(C(=O)Cc2cccs2)c2ccccc2)cc1 (configuration not stated) | . | . | . | . | -2 | .
O=C(Oc1cccc(C(=S)N2CCOCC2)c1)c1cc([N+](=O)[O-])cc([N+](=O)[O-])c1 | -5 | 0 | 0 | -13 | 1 | 0
O=C(Nc1cccc(S(=O)(=O)Nc2ccccc2F)c1)c1ccc2ccccc2n1 | 6 | 0 | -2 | ? | 87* | 33
COc1ccccc1C(=O)NC(=O)COC(=O)CCS(=O)(=O)c1ccc(C)cc1 | -11 | 0 | -11 | -8 | . | -2
Nc1cccnc1S(=O)(=O)c1ccccc1 | -15 | 0 | -3 | -13 | . | -5

Screens: PubChem, several laboratories
